Paper PMC5480311 (ACS infectious diseases, 2016)
pIC50: −log10 of the molar value.

What was measured:
UL44−P54 interaction = UL44−P54 interaction (Human cytomegalovirus, UniProt P16790); assay: FP assay of UL44−P54 interaction; assay type: binding; conditions: IC50, inhibition of P54−UL44 interaction, incubation time 20 min or beyond
Procedure, shortened: (§1)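 Fluorescence polarization assays of each protein–peptide pair: UL44–P54 (GST-fused UL44ΔC290 with fluorescently labelled P54), UL42–P30 and PCNA–p21. Test compound was pre-incubated for set times, up to 60 min, before FP was read. Normalized mP relative to the no-inhibitor control was plotted against compound concentration. Error bars are standard errors of the mean.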

PCNA−P21 interaction = PCNA−P21 interaction (Homo sapiens, UniProt P12004); assay: FP assay of PCNA−P21 interaction; assay type: binding; conditions: incubation up to 60 min, not meaningfully changed
Procedure, shortened: as §1

[1] = molecular target: UL44 binding to full-length UL54 (Human cytomegalovirus, UniProt P16790); assay: UL54−UL44 interaction assay by biolayer interferometry
Procedure, shortened: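 Biolayer interferometry measured UL44 binding to full-length UL54 in the presence of test compound. Signal is given relative to binding without compound, and error bars are standard errors of the mean.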

[2] = molecular target: UL44 K60A−P54 interaction (Human cytomegalovirus, UniProt P16790, K60A); assay: FP assay of mutant UL44 K60A−P54 interaction; assay type: binding; conditions: read-out: inhibition of UL44 K60A−P54 interaction
UL54 = UL54 (Human cytomegalovirus, UniProt P08546); assay: DNA synthesis by UL54 alone, filter binding assay; assay type: biochemical
Procedure, shortened: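 Basal DNA synthesis by UL54 alone, without UL44, was measured by filter-binding assay across test compound concentrations. Signal is given relative to no compound, and error bars are standard errors of the mean.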

UL42−P30 interaction = UL42−P30 interaction (Human herpesvirus 1, UniProt P10226); assay: FP assay of UL42−P30 interaction; assay type: binding, herpes simplex virus-1
Procedure, shortened: as §1

UL54/UL44 DNA polymerase = UL54/UL44 DNA polymerase (Human cytomegalovirus, UniProt P16790); assay: Long-chain DNA synthesis by UL54−UL44; assay type: biochemical
Procedure, shortened: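 UL54 with UL44 was used to make long-chain DNA products, and their formation was followed across a dose series of test compound, with product lanes compared. Signal is expressed relative to the no-compound reaction, and error bars are standard errors of the mean.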

Chain of PCNA−P21 interaction (P12004 whole entry): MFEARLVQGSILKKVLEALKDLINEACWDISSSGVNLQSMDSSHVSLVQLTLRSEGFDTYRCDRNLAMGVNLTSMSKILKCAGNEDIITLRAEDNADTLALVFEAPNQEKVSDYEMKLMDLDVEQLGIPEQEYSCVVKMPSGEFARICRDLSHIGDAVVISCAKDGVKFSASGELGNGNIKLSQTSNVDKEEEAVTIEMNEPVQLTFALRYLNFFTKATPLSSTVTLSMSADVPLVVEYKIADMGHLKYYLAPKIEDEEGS

SMILES: CSc1scc2c1C(=O)C(=CN(C)C)CC2 [SGM8]
- pIC50 (UL44−P54 interaction): 5.70
- inhibition of P21−PCNA interaction (PCNA−P21 interaction): very weak inhibition
- pIC50 [1]: 5.35
- inhibition at 20 µM [2]: < 50%
- pIC50 (UL54): < 4.00
- pIC50 (UL42−P30 interaction): ~4.70
- change of inhibition of P30−UL42 interaction on longer incubation (UL42−P30 interaction; incubation time extended to 60 min): only slightly increased
- pIC50 (UL54/UL44 DNA polymerase): 5.49
